Source: ChEMBL document CHEMBL4732162, “Design, synthesis and evaluation of novel ErbB/HDAC multitargeted inhibitors with selectivity in EGFR mutant cell lines” (Eur J Med Chem, 2021)
Activity calls are given as the source filed them. The calls are words filed in the database; no cut-off is given here.

Legend:
SK-BR-3 = assay: Antiproliferation activity against human SK-BR-3 cells incubated for 72 hrs by MTT assay; assay type: functional, cell-based; conditions: SK-BR-3, 72 h
Method in brief: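 MTT assay. About 0.5–1 × 10⁴ cells/well were pre-incubated 12 h at 37 °C in 5% CO₂, then exposed to a concentration series of compound for 72 h. Formazan was dissolved in DMSO and absorbance read at 490 nm. Three wells per condition, three independent experiments. IC50 is the mean ± SD from the dose-response curves.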

[1] = target: T1, Epidermal growth factor receptor (Homo sapiens, UniProt P00533); assay: Inhibition of EGFR in human NCI-H1975 cells assessed as reduction in EGFR phosphorylation at Tyr-1068 residues at 1 uM after 48 hrs by Western blot analysis; assay type: cell-based
Method in brief: (§1)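 Cells were treated with compound for 48 h and lysed on ice for 30 min in RIPA buffer with protease and phosphatase inhibitors. Lysates were cleared at 14000 g, 4 °C, and protein quantified by BCA. Samples were boiled in loading buffer, run on 10–12% SDS-PAGE and transferred to PVDF. Membranes were blocked 2 h, incubated in primary antibody overnight at 4 °C, then in secondary antibody 2 h at room temperature.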

[2] = target: T1, Epidermal growth factor receptor; assay: Inhibition of EGFR in human NCI-H1975 cells assessed as reduction in EGFR phosphorylation at Tyr-1173 residues at 1 uM after 48 hrs by Western blot analysis; assay type: cell-based; method in brief: as §1
NCI-H1975 = assay: Antiproliferative activity against human NCI-H1975 cells incubated for 72 hrs by MTT assay; assay type: functional, cell-based; conditions: NCI-H1975, 72 h
A-431 = assay: Antiproliferative activity against human A431 cells incubated for 72 hrs by MTT assay; assay type: functional, cell-based; conditions: A-431, 72 h
NCI-H838 = assay: Antiproliferation activity against human NCI-H838 cells incubated for 72 hrs by MTT assay; assay type: functional, cell-based; conditions: NCI-H838, 72 h
A549 = assay: Antiproliferative activity against human A549 cells incubated for 72 hrs by MTT assay; assay type: functional, cell-based; conditions: A549, 72 h
[3] = target: Receptor tyrosine-protein kinase erbB-2 (Homo sapiens, UniProt P04626); assay: Inhibition of HER2 (unknown origin) by mobility shift assay
Method in brief: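 In vitro kinase activity was measured by mobility shift assay, run by a contract provider.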

Histone deacetylase 1 = Histone deacetylase 1 (Homo sapiens, UniProt Q13547); assay: Inhibition of HDAC1 (unknown origin)
[4] = target: Epidermal growth factor receptor (Homo sapiens, UniProt P00533, L858R/T790M); assay: Inhibition of EGFR L858R/T790M (unknown origin) by mobility shift assay
[5] = target: T1, Epidermal growth factor receptor; assay: Inhibition of EGFR (unknown origin) by mobility shift assay
[6] = target: Epidermal growth factor receptor (Homo sapiens, UniProt P00533, L858R); assay: Inhibition of EGFR L858R (unknown origin) by mobility shift assay
L02 = assay: cytotoxicity against human HL-7702 cells assessed as reduction of cell viability incubated for 72 hrs by MTT assay; assay type: ADME, cell-based; conditions: L02, 72 h
FHC = assay: Cytotoxicity against human FHC cells assessed as reduction of cell viability incubated for 72 hrs by MTT assay; assay type: ADME, cell-based
[7] = target: Histone deacetylase (Homo sapiens) (UniProt Q13547+O15379+Q9UBN7+Q92769+Q9UQL6+Q8WUI4+Q9BY41+Q96DB2+P56524+Q9UKV0+Q969S8); assay: Inhibition of HDAC in human NCI-H1975 cells assessed as increase in histone H3 acetylation at 2.5 uM after 1 to 12 hrs by Western blot analysis; assay type: cell-based; conditions: time lower 1.0 hrs, time upper […]

Chain of Epidermal growth factor receptor (Homo sapiens, UniProt P00533, L858R/T790M) (P00533 25-1210 T790M/L858R limits assumed): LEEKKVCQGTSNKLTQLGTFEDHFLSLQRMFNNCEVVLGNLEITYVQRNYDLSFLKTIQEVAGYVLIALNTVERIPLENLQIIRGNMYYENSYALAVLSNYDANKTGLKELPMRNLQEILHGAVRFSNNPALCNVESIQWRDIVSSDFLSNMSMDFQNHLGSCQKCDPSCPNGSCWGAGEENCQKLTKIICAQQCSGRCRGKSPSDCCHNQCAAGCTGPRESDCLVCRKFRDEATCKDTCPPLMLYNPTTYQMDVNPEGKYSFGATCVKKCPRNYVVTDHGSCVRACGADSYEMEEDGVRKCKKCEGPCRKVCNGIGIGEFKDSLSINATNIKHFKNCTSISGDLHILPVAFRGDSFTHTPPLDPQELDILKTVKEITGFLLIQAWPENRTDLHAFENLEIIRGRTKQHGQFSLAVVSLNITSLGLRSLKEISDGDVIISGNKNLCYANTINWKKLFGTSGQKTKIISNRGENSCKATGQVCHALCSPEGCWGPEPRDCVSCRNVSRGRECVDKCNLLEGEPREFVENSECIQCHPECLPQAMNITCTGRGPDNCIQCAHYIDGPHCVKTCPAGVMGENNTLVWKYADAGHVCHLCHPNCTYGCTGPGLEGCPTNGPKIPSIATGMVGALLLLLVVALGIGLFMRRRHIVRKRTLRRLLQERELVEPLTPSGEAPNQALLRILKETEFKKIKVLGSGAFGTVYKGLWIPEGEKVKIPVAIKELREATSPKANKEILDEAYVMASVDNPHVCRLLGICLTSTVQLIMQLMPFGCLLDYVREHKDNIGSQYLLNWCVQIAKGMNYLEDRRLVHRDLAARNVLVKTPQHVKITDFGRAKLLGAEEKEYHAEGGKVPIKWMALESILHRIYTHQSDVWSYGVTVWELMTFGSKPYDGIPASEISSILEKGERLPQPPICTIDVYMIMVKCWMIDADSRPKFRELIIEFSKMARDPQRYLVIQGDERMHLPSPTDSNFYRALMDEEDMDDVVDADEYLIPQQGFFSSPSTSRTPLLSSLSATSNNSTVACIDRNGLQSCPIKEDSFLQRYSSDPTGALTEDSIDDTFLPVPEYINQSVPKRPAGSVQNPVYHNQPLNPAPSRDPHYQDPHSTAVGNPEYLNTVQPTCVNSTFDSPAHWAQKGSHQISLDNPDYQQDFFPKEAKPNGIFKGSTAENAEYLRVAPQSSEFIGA
T1 sequence (P00533 whole entry): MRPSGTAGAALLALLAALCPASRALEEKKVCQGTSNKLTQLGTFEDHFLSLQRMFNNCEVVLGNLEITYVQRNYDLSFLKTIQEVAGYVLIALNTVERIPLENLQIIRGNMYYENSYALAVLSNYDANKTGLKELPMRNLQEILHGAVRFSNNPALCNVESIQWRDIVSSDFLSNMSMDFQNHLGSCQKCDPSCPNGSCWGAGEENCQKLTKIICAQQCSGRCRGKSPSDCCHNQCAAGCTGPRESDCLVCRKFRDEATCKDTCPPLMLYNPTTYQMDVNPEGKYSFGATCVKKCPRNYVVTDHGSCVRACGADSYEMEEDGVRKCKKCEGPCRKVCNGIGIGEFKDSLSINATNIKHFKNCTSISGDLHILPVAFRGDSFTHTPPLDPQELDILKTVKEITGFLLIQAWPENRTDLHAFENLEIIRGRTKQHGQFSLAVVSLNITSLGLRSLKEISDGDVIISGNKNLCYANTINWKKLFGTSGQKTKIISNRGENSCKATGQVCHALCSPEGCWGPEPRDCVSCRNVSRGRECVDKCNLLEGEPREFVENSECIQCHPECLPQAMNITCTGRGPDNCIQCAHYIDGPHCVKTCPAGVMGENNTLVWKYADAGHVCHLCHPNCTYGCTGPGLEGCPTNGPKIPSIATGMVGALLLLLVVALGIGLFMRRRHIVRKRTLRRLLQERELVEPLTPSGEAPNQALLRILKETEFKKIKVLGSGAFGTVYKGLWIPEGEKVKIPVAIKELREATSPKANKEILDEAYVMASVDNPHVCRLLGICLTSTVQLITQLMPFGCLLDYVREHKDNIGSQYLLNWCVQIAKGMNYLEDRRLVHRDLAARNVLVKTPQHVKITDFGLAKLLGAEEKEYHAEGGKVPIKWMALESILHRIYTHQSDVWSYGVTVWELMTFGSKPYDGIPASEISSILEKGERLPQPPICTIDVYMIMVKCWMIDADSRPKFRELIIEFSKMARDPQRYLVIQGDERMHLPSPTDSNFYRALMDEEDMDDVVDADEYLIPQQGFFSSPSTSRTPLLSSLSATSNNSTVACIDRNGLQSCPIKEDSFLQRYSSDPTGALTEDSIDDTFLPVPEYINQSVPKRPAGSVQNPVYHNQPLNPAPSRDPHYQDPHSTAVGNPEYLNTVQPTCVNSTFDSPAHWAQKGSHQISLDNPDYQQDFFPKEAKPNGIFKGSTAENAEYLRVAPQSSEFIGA
Chain of Epidermal growth factor receptor (Homo sapiens, UniProt P00533, L858R) (P00533 25-1210 L858R limits assumed): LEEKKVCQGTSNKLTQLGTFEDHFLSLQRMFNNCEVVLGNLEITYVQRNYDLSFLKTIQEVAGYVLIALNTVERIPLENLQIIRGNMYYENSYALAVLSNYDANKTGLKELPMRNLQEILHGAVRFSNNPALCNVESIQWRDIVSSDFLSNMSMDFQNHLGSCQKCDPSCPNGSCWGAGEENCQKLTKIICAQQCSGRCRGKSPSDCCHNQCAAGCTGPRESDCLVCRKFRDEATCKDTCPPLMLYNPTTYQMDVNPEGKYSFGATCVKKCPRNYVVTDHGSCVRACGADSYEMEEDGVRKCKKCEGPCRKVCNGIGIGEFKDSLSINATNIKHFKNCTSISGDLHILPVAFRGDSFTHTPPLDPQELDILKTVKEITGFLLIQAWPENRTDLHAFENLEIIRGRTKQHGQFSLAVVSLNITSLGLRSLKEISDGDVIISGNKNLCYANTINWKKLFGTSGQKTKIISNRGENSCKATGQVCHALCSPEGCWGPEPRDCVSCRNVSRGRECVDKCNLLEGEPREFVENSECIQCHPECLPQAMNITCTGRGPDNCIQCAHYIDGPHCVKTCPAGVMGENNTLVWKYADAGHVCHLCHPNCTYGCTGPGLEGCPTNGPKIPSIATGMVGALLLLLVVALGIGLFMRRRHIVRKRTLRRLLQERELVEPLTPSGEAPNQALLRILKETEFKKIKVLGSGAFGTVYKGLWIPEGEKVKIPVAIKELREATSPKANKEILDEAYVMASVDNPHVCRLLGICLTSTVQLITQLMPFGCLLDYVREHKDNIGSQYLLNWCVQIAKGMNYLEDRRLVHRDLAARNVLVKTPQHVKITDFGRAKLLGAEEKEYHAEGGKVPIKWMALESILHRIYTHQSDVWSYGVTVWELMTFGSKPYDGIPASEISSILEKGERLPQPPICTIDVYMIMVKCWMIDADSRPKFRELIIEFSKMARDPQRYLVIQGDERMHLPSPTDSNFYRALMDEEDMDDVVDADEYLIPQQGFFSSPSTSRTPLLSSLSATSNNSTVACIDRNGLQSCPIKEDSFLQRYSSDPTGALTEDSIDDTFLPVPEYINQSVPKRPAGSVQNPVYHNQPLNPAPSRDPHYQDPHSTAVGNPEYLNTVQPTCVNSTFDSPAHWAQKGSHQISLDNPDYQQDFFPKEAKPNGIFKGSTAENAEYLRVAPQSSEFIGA
Chain of Histone deacetylase 1 (Q13547 whole entry): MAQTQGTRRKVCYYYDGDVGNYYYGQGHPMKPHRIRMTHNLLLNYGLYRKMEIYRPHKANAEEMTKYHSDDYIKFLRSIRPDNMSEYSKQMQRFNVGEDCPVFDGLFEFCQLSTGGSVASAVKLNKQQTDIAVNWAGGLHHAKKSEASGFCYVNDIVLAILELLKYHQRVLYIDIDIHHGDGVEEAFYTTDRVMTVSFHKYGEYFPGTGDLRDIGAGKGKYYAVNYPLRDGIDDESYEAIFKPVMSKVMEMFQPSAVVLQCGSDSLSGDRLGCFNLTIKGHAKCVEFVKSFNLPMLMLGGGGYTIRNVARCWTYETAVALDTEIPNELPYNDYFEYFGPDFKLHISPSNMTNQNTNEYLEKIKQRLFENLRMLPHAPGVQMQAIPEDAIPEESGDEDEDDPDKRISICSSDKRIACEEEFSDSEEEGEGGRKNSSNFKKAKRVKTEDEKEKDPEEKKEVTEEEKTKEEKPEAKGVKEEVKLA

Row | SMILES | IC50 (SK-BR-3) [nM] | inhibition [1] | inhibition [2] | IC50 (NCI-H1975) [nM] | IC50 (A-431) [nM] | IC50 (NCI-H838) [nM] | IC50 (A549) [nM] | IC50 [3] [nM] | IC50 (Histone deacetylase 1) [nM] | IC50 [4] [nM] | IC50 [5] [nM] | IC50 [6] [nM] | inhibition [7] | IC50 (L02) [nM] | IC50 (FHC) [nM]
1 | O=C(CCCCCCC(=O)Nc1ccccc1)NO [VORINOSTAT] | 2130 | inactive | inactive | – | – | – | – | – | – | – | – | – | – | – | –
2 | C=CC(=O)Nc1cc2c(Nc3ccc(F)c(Cl)c3)ncnc2cc1OCc1cn(CCCCC(=O)NO)nn1 | 20000 | – | – | 2500 | 15000 | > 50000 | > 50000 | 7.3 | 292 | 1.8 | 0.35 | 0.88 | – | > 25000 | > 25000
3 | C=CC(=O)Nc1cc2c(Nc3ccc(OCc4cccc(F)c4)c(Cl)c3)ncnc2cc1OCc1cn(CCC(=O)NO)nn1 | 24800 | – | – | 21000 | 16300 | > 50000 | > 50000 | 3.7 | > 1000 | 16 | 1.1 | 2.2 | – | > 25000 | > 25000
4 | C=CC(=O)Nc1cc2c(Nc3cccc(Cl)c3F)ncnc2cc1OCc1cn(CCCC(=O)NO)nn1 | > 50000 | – | – | 2800 | 16900 | > 50000 | > 50000 | 8 | 34 | – | – | – | – | > 25000 | > 25000
5 | C=CC(=O)Nc1cc2c(Nc3ccc(F)c(Cl)c3)ncnc2cc1OCc1cn(CCC(=O)NO)nn1 | > 50000 | – | – | 4450 | 22000 | > 50000 | > 50000 | 5.4 | 93 | 2.3 | 0.33 | 1.1 | – | > 25000 | > 25000
6 | C=CC(=O)Nc1cc2c(Nc3cccc(Cl)c3F)ncnc2cc1OCc1cn(CCC(=O)NO)nn1 | > 50000 | – | – | 6610 | 15000 | > 50000 | > 50000 | 13 | 44 | 8.3 | 0.34 | 1.1 | – | > 25000 | > 25000

Continued, in another order:

Row | IC50 (SK-BR-3) [nM] | inhibition [1] | inhibition [2] | IC50 (NCI-H1975) [nM] | IC50 (A-431) [nM] | IC50 (NCI-H838) [nM] | IC50 (A549) [nM] | IC50 [3] [nM] | IC50 (Histone deacetylase 1) [nM] | IC50 [4] [nM] | IC50 [5] [nM] | IC50 [6] [nM] | inhibition [7] | SMILES | IC50 (L02) [nM] | IC50 (FHC) [nM]
7 | 20200 | – | – | 12000 | 19900 | > 50000 | > 50000 | 3.7 | > 1000 | 15 | 1.8 | 2.9 | – | C=CC(=O)Nc1cc2c(Nc3ccc(OCc4cccc(F)c4)c(Cl)c3)ncnc2cc1OCc1cn(CCCC(=O)NO)nn1 | > 25000 | > 25000
8 | 16000 | – | – | 14500 | 18800 | > 50000 | > 50000 | 3.8 | > 1000 | 14 | 1.5 | 2.6 | – | C=CC(=O)Nc1cc2c(Nc3ccc(OCc4cccc(F)c4)c(Cl)c3)ncnc2cc1OCc1cn(CCCCC(=O)NO)nn1 | > 25000 | > 25000
9 | > 50000 | – | – | 4180 | 15600 | > 50000 | > 50000 | 16 | 132 | 17 | 0.44 | 1.2 | – | C=CC(=O)Nc1cc2c(Nc3cccc(Cl)c3F)ncnc2cc1OCc1cn(CCCCC(=O)NO)nn1 | > 25000 | > 25000
10 | – | – | – | – | – | – | – | – | – | – | – | – | Active | COc1cc2ncnc(Nc3ccc(F)c(Cl)c3)c2cc1OCCCN1CCOCC1 | – | –
